Measurements reported in ChEMBL document CHEMBL1157379, “Transcriptional response of Candida parapsilosis following exposure to farnesol” (2007).
Active and inactive are the calls of the source. No cut-off for these calls is given here.

Experiments:
Candida parapsilosis [1] = experiment: Increase in ELF1 gene expression in Candida parapsilosis CLIB214 at 50 uM after 2 hrs by microarray based transcriptional profiling relative to control; assay type: functional
Outline: (§1)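 Strain grown overnight in YPD at 30°C, diluted to A600 0.2 in YPD at 30°C; farnesol (40 mM methanol stock) added at 4 h (A600 0.8), final 50 μM; methanol-only control. Cells collected 2 h later for RNA. Labelled cDNA from 25 μg total RNA (Cy3/Cy5-dCTP) hybridized to 68-mer oligo arrays at 42°C ~16 h; six individual comparisons analysed statistically.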

Candida parapsilosis [2] = experiment: Increase in CGD gene ortholog accession number orf19.6018 expression in Candida parapsilosis CLIB214 at 50 uM after 2 hrs by microarray based transcriptional profiling relative to control; assay type: functional
Outline: (§2)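 Strain CLIB214 grown overnight in YPD at 30°C, diluted to A600 0.2 in fresh YPD at 30°C. After 4 h (A600 0.8), farnesol (40 mM methanol stock) added to 50 μM final, or an equal methanol volume as control; cells harvested 2 h later. RNA was accepted only with a 28S/18S ratio of 1.6–2.2. Cy3/Cy5-dCTP-labelled cDNA was made from 25 μg total RNA. Hybridisation was to duplicate-spotted 68-mer oligo arrays (3,849 genes) at 42°C for about 16 h. Six individual comparisons.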

Candida parapsilosis [3] = experiment: Increase in PXP2 gene expression in Candida parapsilosis CLIB214 at 50 uM after 2 hrs by microarray based transcriptional profiling relative to control; assay type: functional; outline: as §1
Candida parapsilosis [4] = experiment: Decrease in CGD gene ortholog accession number orf19.409 expression in Candida parapsilosis CLIB214 at 50 uM after 2 hrs by microarray based transcriptional profiling relative to control; assay type: functional
Outline: (§3)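 Cells in YPD at 30°C treated with 50 μM farnesol at 4 h, with a methanol control. RNA harvested 2 h later and kept only if 28S/18S ratio was 1.6–2.2 with no degradation. 25 μg total RNA oligo-dT primed and labeled with Cy3/Cy5-dCTP. Labeled cDNA hybridized about 16 h at 42°C to duplicate-spotted 68-mer oligo arrays. Six individual comparisons analyzed statistically.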

Candida parapsilosis [5] = experiment: Increase in GIR2 gene expression in Candida parapsilosis CLIB214 at 50 uM after 2 hrs by microarray based transcriptional profiling relative to control; assay type: functional; outline: as §1
Candida parapsilosis [6] = experiment: Increase in CGD gene ortholog accession number orf19.7235 expression in Candida parapsilosis CLIB214 at 50 uM after 2 hrs by microarray based transcriptional profiling relative to control; assay type: functional; outline: as §2
Candida parapsilosis [7] = experiment: Increase in CGD gene ortholog accession number orf19.1026 expression in Candida parapsilosis CLIB214 at 50 uM after 2 hrs by microarray based transcriptional profiling relative to control; assay type: functional; outline: as §2
Candida parapsilosis [8] = experiment: Decrease in CGD gene ortholog accession number orf19.4372 expression in Candida parapsilosis CLIB214 at 50 uM after 2 hrs by microarray based transcriptional profiling relative to control; assay type: functional; outline: as §3
Candida parapsilosis [9] = experiment: Decrease in CGD gene ortholog accession number orf19.7325 expression in Candida parapsilosis CLIB214 at 50 uM after 2 hrs by microarray based transcriptional profiling relative to control; assay type: functional; outline: as §2
Candida parapsilosis [10] = experiment: Increase in CGD gene ortholog accession number orf19.5847 expression in Candida parapsilosis CLIB214 at 50 uM after 2 hrs by microarray based transcriptional profiling relative to control; assay type: functional; outline: as §2
Candida parapsilosis [11] = experiment: Increase in CGD gene ortholog accession number orf19.3544 expression in Candida parapsilosis CLIB214 at 50 uM after 2 hrs by microarray based transcriptional profiling relative to control; assay type: functional; outline: as §2
Candida parapsilosis [12] = experiment: Antifungal activity against Candida parapsilosis CLIB214 assessed as growth inhibition at 10 to 20 uM added 4 hrs after […] growth; assay type: functional, organism-based
Candida parapsilosis [13] = experiment: Antifungal activity against Candida parapsilosis CLIB214 assessed as growth inhibition at 50 uM added 4 hrs after […] growth; assay type: functional, organism-based
Outline: (§4)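 C. parapsilosis CLIB214 grown overnight in YPD at 30°C, diluted to A600 0.2 in fresh YPD, grown 4 h (A600 0.8), then farnesol added at final 10, 20, 50 or 100 μM from a 40 mM methanol stock. Methanol-only controls. Growth followed by A600 or by cell counting with a particle counter.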

Candida parapsilosis [14] = experiment: Antifungal activity against Candida parapsilosis CLIB214 assessed as growth inhibition at 50 uM added 4 hrs after […] growth within 2 hrs by cell counting method; assay type: functional, organism-based; outline: as §4
Candida parapsilosis [15] = experiment: Cell cycle arrest in Candida parapsilosis CLIB214 assessed as accumulation at G1 phase at 50 uM added 4 hrs after […] growth; assay type: functional, organism-based
Outline: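 YPD culture diluted to A600 0.2 at 30°C. Farnesol added to 50 μM after 4 h. Budding cells scored by microscopy: unbudded as G1, small budded as S, large budded as G2/M. Compared with methanol controls.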

Candida parapsilosis [16] = experiment: Antifungal activity against Candida parapsilosis CLIB214 assessed as induction of cell death at 50 uM added 4 hrs after […] growth after 2 hrs by colony counting method; assay type: functional
Outline: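 Type strain grown overnight in YPD at 30°C, diluted to A600 0.2 in YPD; farnesol (40 mM stock in methanol) added at a final 50 μM, with a methanol-only control. Viability was measured by CFU counts taken 1 h and 2 h after addition.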

Candida parapsilosis [17] = experiment: Antifungal activity against Candida parapsilosis CLIB214 assessed as growth inhibition at 50 uM added after 2 hrs of bacterial growth measured after 2 hrs; assay type: functional; conditions: Lodderomyces parapsilosis, CLIB214, 2 h
Outline: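 Overnight YPD culture at 30°C diluted to A600 0.2 in YPD. Farnesol added to 50 μM final at 2, 4, 6 or 8 h of growth (A600 about 0.8 at 4 h, 2.3 at 6 h, 6 at 8 h). Growth compared with methanol controls by A600 or cell counts.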

Candida parapsilosis [18] = experiment: Effect on GDH2 gene expression in Candida parapsilosis CLIB214 by microarray based transcriptional profiling; assay type: functional, organism-based; outline: as §2
Candida parapsilosis [19] = experiment: Increase in CGD gene ortholog accession number orf19.1953 expression in Candida parapsilosis CLIB214 at 50 uM after 2 hrs by microarray based transcriptional profiling relative to control; assay type: functional; outline: as §2
Candida parapsilosis [20] = experiment: Increase in RTA3 gene expression in Candida parapsilosis CLIB214 at 50 uM after 2 hrs by microarray based transcriptional profiling relative to control; assay type: functional; outline: as §1
Candida parapsilosis [21] = experiment: Decrease in CGD gene ortholog accession number orf19.2892 expression in Candida parapsilosis CLIB214 at 50 uM after 2 hrs by microarray based transcriptional profiling relative to control; assay type: functional; outline: as §3
Candida parapsilosis [22] = experiment: Decrease in CGD gene ortholog accession number orf19.2308 expression in Candida parapsilosis CLIB214 at 50 uM after 2 hrs by microarray based transcriptional profiling relative to control; assay type: functional; outline: as §3
Candida parapsilosis [23] = experiment: Decrease in PCL7 gene expression in Candida parapsilosis CLIB214 at 50 uM after 2 hrs by microarray based transcriptional profiling relative to control; assay type: functional; outline: as §2
Candida parapsilosis [24] = experiment: Decrease in CGD gene ortholog accession number orf19.672 expression in Candida parapsilosis CLIB214 at 50 uM after 2 hrs by microarray based transcriptional profiling relative to control; assay type: functional; outline: as §2
Candida parapsilosis [25] = experiment: Increase in CGD gene ortholog accession number orf19.6117 expression in Candida parapsilosis CLIB214 at 50 uM after 2 hrs by microarray based transcriptional profiling relative to control; assay type: functional; outline: as §2

## CC(C)=CCC/C(C)=C/CC/C(C)=C/CO [FARNESOL]
Candida parapsilosis [1]
  fold change (FC): 2.16
Candida parapsilosis [2]
  fold change (FC): 2.07
Candida parapsilosis [3]
  fold change (FC): 2.04
Candida parapsilosis [4]
  fold change (FC): 2.21
Candida parapsilosis [5]
  fold change (FC): 1.74
Candida parapsilosis [6]
  fold change (FC): 1.56
Candida parapsilosis [7]
  fold change (FC): 1.55
Candida parapsilosis [8]
  fold change (FC): 1.67
Candida parapsilosis [9]
  fold change (FC): 1.67
Candida parapsilosis [10]
  fold change (FC): 1.89
Candida parapsilosis [11]
  fold change (FC): 1.87
Candida parapsilosis [12]
  Activity: inactive
Candida parapsilosis [13]
  Activity: Active
Candida parapsilosis [14]
  Activity: Active
Candida parapsilosis [15]
  Activity: Active
Candida parapsilosis [16]
  Activity: 20%
Candida parapsilosis [17]
  inhibition at 50 µM: 68.5%
Candida parapsilosis [18]
  Activity: inactive
Candida parapsilosis [19]
  fold change (FC): 1.77
Candida parapsilosis [20]
  fold change (FC): 1.67
Candida parapsilosis [21]
  fold change (FC): 1.69
Candida parapsilosis [22]
  fold change (FC): 1.7
Candida parapsilosis [23]
  fold change (FC): 1.75
Candida parapsilosis [24]
  fold change (FC): 1.77
Candida parapsilosis [25]
  fold change (FC): 1.6
